Reference: ChEMBL document CHEMBL4339193, “Phenotypic Screening-Based Identification of 3,4-Disubstituted Piperidine Derivatives as Macrophage M2 Polarization Modulators: An Opportunity for Treating Multiple Sclerosis” (J Med Chem, 2019)
The source made the active and inactive calls. No cut-off for these calls is given here.

Experiments:
[1] = Ratio of AUC (0 to t) to AUC (0 to infinity) in Sprague-Dawley rat at 10 mg/kg, iv administered as single dose […]; format: ADME, organism-based; conditions: in vivo
[2] = Half life in Sprague-Dawley rat at 10 mg/kg, iv administered as single dose by LC/MS analysis; format: ADME, organism-based; conditions: in vivo
Method in brief: (§1)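 Single dose in rats; venous blood (100 µL) drawn at 0, 0.5, 1, 2, 4, 8 and 12 h, plasma separated by centrifugation and held at -20 °C. Compound measured by LC/MS; Cmax, Tmax, t1/2 and AUC derived from the concentration–time data.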

[3] = test system: BMDM; test: Modulation of M2 polarization in C57BL/6J mouse BMDM cells assessed as up regulation of YM1 expression at 300 nM measured after 4 to 24 hrs by Western blot analysis; format: functional, cell-based
Method in brief: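 BMDMs lysed in pH 7.6 buffer with 1% Triton X-100, phosphatase inhibitor and 1 mM PMSF. Proteins separated by SDS-PAGE, blotted to PVDF and probed with anti-Arg-1, anti-Ym1 or anti-TNF-α, then ECL detection; GAPDH as loading control.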

[4] = test system: BMDM; test: Inhibition of LPS-induced M1 polarization in C57BL/6J mouse BMDM cells assessed as down regulation of CD86 mRNA expression at 300 nM measured after 24 hrs by qRT-PCR analysis; format: functional, cell-based
Method in brief: (§2)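 BMDMs pre-incubated 24 h with 50 ng/ml LPS to induce M1, then treated 24 h with 300 nM compound. Total RNA extracted with Trizol; Mcp1, Inos and Cd86 mRNA measured by qRT-PCR. Mean ± SEM.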

[5] = test system: BMDM; test: Antiinflammatory activity in LPS-induced C57BL/6J mouse BMDM cells assessed as suppression of M1 macrophage-stimulated Th1 cell population by measuring decrease in IFNgamma level at 300 nM measured after 48 hrs by ELISA; format: functional, cell-based
Method in brief: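 Supernatant collected from the 72 h coculture of CFSE-labelled naïve CD4+ T cells (anti-CD3/anti-CD28, 500 ng/ml each, 1:1) with BMDMs pretreated 48 h with 50 ng/ml LPS plus 300 nM compound. IFN-γ or IL-17A quantified by ELISA. Mean ± SEM, at least three independent experiments.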

[6] = AUC (0 to infinity) in Sprague-Dawley rat at 10 mg/kg, iv administered as single dose by LC/MS analysis; format: ADME, organism-based; set-up: dose 10 mg/kg, time infinity, route intravenous; conditions: in vivo; method in brief: as §1
[7] = test system: BMDM; test: Inhibition of LPS-induced M1 polarization in C57BL/6J mouse BMDM cells assessed as down regulation of Mcp1 mRNA expression at 300 nM measured after 24 hrs by qRT-PCR analysis; format: functional, cell-based; method in brief: as §2
[8] = target: RAC-alpha serine/threonine-protein kinase (Mus musculus) (UniProt P31750); test: Stimulation of AKT phosphorylation at 308 residue in mouse RAW264.7 cells at 300 nM measured after 4 to 24 hrs by Western blot analysis; format: cell-based
Chain of RAC-alpha serine/threonine-protein kinase (Mus musculus) (P31750 whole entry): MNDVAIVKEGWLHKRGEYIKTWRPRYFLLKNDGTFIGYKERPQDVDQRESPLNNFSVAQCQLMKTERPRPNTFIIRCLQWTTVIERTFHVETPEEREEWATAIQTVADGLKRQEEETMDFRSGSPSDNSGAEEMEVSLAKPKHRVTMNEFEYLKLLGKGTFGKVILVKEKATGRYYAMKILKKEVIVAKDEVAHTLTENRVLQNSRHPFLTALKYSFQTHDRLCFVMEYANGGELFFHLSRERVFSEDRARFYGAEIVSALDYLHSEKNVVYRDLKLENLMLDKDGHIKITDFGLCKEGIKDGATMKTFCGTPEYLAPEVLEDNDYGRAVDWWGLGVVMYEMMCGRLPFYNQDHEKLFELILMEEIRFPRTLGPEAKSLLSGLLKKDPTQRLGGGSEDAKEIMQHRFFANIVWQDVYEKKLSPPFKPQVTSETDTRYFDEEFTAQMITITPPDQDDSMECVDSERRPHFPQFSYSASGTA
Method in brief: (§3)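 Cell lysates separated by SDS-PAGE, transferred to PVDF and probed for Akt, p-Akt(308), p-Akt(473), Stat3, p-Stat3(Y705), Stat6 and p-Stat6; ECL detection, GAPDH as loading control.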

[9] = test system: RAW264.7; test: Modulation of M2 polarization in mouse RAW264.7 cells assessed as change in Arg1 mRNA expression at 300 nM measured after 24 hrs by qRT-PCR analysis relative to control; format: functional
Method in brief: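 RAW264.7 cells (DMEM, 10% FBS) given 300 nM compound for 24 h; IL-4 20 ng/ml as positive control. Arg1 mRNA measured by qRT-PCR; fold change = expression in dosed group / expression in untreated control.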

[10] = test system: RAW264.7; test: Inhibition of M1 polarization in mouse RAW264.7 cells assessed as down regulation of IL6 mRNA expression at 300 nM measured after 24 hrs by qRT-PCR analysis; format: functional, cell-based
[11] = test system: Mus musculus; test: (§4) Antiinflammatory activity in C57BL/6J mouse model of MOG (35 to 55 residues)/pertussis toxin/complete Freund's adjuvant-induced experimental allergic encephalomyelitis assessed as reduction in demyelination in spinal cord at 200 mg/kg, ig administered daily starting from 7 days post-immunization measured after 14 days post-immunization by H and E staining based microscopic analysis; format: functional, organism-based
Method in brief: (§5)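 EAE mice dosed daily in saline from day 7 were perfused with PBS and fixed in 4% PFA on day 14; spinal cords were taken. For LFB, frozen OCT sections sat 3 h in 0.1% Luxol Fast Blue at 56-60°C, were differentiated in 0.05% lithium carbonate for 10-12 s, cleared in 70% ethanol, dehydrated and mounted. For H&E, paraffin sections were stained to assess inflammation.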

[12] = test system: Mus musculus; test: as §4, with “effect on Treg cell population” for “reduction”, “spleen by measuring change” for “demyelination”, “CD4 level” for “spinal cord”, “13 to 19” for “14”, “flow cytometry” for “H and E staining based microscopic”; format: functional, organism-based
Method in brief: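 MOG35-55/CFA EAE mice were dosed daily in saline from day 7 and sampled between days 13 and 19. Spleens and dLNs were mechanically dissociated to single cells. CNS cells came from collagenase IV digestion and a 70%/30% Percoll gradient. Cells were surface-stained with fluorochrome antibodies, including CD4, CD11b, CD11c and MHC-II, and analysed by flow cytometry.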

[13] = AUC (0 to t) in Sprague-Dawley rat at 10 mg/kg, iv administered as single dose by LC/MS analysis; format: ADME, organism-based; conditions: in vivo; method in brief: as §1
[14] = test system: RAW264.7; test: Modulation of M2 polarization in mouse RAW264.7 cells assessed as up regulation of PPARGC1A mRNA expression at 300 nM measured after 24 hrs by qRT-PCR analysis; format: functional, cell-based
[15] = test system: Mus musculus; test: Inhibition of M1 polarization in C57BL/6J mouse model of MOG (35 to 55 residues)/pertussis toxin/complete Freund's adjuvant-induced experimental allergic encephalomyelitis assessed as CD86 level in spleen at 200 mg/kg, ig administered daily starting from 7 days post-immunization measured after 13 to 19 days post-immunization by flow cytometry analysis (reference value: 11.8%); format: functional; set-up: scale not given: the % may be the effect or the level left
Method in brief: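 MOG35-55/CFA EAE mice were dosed daily in saline from day 7 and sampled between days 13 and 19. Cells came from spleen and dLN by mechanical dissociation and from CNS by collagenase IV/Percoll. They were stained for F4/80 with CD206 (M2) or CD86 (M1), and each was read by flow cytometry as a percentage of total F4/80+ macrophages.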

[16] = test system: Mus musculus; test: as §4, with “infiltration” for “demyelination”, “LFB” for “H and E”; format: functional, organism-based; method in brief: as §5
[17] = target: Signal transducer and activator of transcription 3 (Mus musculus) (UniProt P42227); test: Stimulation of STAT3 phosphorylation at Y705 residue in mouse RAW264.7 cells at 300 nM measured after 4 to 24 hrs by Western blot analysis; format: cell-based; method in brief: as §3
Chain of Signal transducer and activator of transcription 3 (Mus musculus) (P42227 whole entry): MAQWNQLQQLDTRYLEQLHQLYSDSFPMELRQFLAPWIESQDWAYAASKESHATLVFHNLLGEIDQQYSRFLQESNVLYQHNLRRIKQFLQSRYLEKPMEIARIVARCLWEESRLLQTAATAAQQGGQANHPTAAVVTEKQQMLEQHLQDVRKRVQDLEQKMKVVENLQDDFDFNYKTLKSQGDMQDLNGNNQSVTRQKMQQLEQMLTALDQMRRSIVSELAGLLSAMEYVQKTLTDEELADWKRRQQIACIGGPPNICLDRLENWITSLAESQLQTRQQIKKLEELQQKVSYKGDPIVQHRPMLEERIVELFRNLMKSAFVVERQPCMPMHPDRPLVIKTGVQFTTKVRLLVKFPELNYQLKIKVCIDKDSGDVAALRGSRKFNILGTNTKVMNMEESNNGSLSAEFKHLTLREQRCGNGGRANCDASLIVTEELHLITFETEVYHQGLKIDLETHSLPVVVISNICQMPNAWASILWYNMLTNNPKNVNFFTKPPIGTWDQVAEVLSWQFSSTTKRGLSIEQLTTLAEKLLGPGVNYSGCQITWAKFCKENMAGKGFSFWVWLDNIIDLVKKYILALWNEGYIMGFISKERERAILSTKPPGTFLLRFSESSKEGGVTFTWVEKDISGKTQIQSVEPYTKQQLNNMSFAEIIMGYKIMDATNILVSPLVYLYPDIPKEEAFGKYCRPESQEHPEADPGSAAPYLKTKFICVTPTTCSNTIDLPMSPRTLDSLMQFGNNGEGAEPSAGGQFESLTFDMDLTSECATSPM

[18] = test system: RAW264.7; test: Inhibition of LPS-induced M1 polarization in mouse RAW264.7 cells assessed as down regulation of Mcp1 mRNA expression at 300 nM measured after 24 hrs by qRT-PCR analysis relative to control; format: functional, cell-based
Method in brief: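 RAW264.7 cells pre-treated with LPS (50 ng/ml) for 24 h, then given 300 nM compound for 24 h. Mcp1 mRNA quantified by qRT-PCR relative to control. Mean ± SEM.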

[19] = Cmax in Sprague-Dawley rat at 50 mg/kg, po administered as single dose via gavage by LC/MS analysis; format: ADME, organism-based; set-up: dose 50 mg/kg, route oral; conditions: in vivo; method in brief: as §1

In the case of `Cl.Cn1ncc(Cl)c1-c1ccc(C(=O)N[C@@H]2CNCC[C@H]2c2cccc(F)c2)cc1`, the “Ratio AUC” value [1] is reported as 98.75%, the half-life [2] is reported as 6.3 h and the Activity [3] is reported as “Active”. The inhibition [4] was “Active”, the Activity [5] was “Active” and the AUC(0-inf) [6] was 1870 ng·h/mL. The inhibition [7] was “Active”, the Activity [8] was “Active” and the “fold change (FC)” value [9] was 13.97. The inhibition [10] was “Active”, the Activity [11] was “Active” and the Activity [12] was “inactive”. The AUC(0-t) [13] was 1840 ng·h/mL, the Activity [14] was “Active” and the Activity [15] was 6.9%. For the same compound, the Activity [16] was “Active”, the Activity [17] was “Active” and the inhibition [18] was “Active”. For the same compound, the Cmax [19] was 313 ng/mL.
